{"data": "Measurements pooled from the literature", "target": "Serine/threonine-protein kinase D1 (PRKD1, Homo sapiens, UniProt Q15139)", "note": "Protocols differ between the studies behind these lines."}
{"SMILES": "CNC(=O)c1cc(Oc2ccc(NC(=O)Nc3ccc(Cl)c(C(F)(F)F)c3)cc2)ccn1", "observed": "enzyme activity", "action": "inhibitor", "tested at": "0.3 µM", "endpoint": "inhibition", "value": "8%"}
{"SMILES": "Cc1c(NC(=O)c2cc(C(N)=O)nc3cc(F)ccc23)c(C(F)(F)F)nn1Cc1ccc(C(C)(C)C)cc1", "observed": "cell-free assay", "method": "competition with immobilised ligand", "tested at": "1 µM", "endpoint": "remaining binding", "value": "100%"}
{"SMILES": "FC(F)c1nc2ccccc2n1-c1nc(N2CCOCC2)nc(N2CCOCC2)n1", "observed": "enzyme activity", "action": "inhibitor", "tested at": "10 µM", "endpoint": "remaining activity", "value": "96%"}
{"SMILES": "COc1cccc2c(NCc3ccccc3)nc(-n3c(N)nc4ccccc43)nc12", "observed": "target engagement in cells", "action": "inhibitor", "method": "chemoproteomics", "tested at": "20 mM", "endpoint": "inhibition", "value": "-20.7%"}
{"SMILES": "COc1cc(Nc2cnc(C#N)c(O[C@H](C)CN(C)C)n2)ncc1-c1cnn(C)c1", "observed": "enzyme activity", "action": "inhibitor", "method": "radiometric", "tested at": "1 µM", "endpoint": "remaining activity", "value": "106%"}
{"SMILES": "Cc1ccc(C(=O)NCc2ccsc2)cc1C#Cc1cn(C(C)C)c2ncnc(N)c12", "observed": "enzyme activity", "action": "inhibitor", "tested at": "1 µM", "endpoint": "activity vs control", "value": "91%"}
{"SMILES": "Cc1ccc(C(=O)Nc2ccc(CN3CCN(C)CC3)c(C(F)(F)F)c2)cc1C#Cc1cnc2cccnn12", "observed": "enzyme activity", "action": "inhibitor", "tested at": "23.5 nM", "endpoint": "remaining activity", "value": "91%"}
{"SMILES": "CCN(CC)c1ccc(C2=NNC(=O)CC2C)cc1[N+](=O)[O-] (stereo not shown)", "observed": "enzyme activity", "action": "inhibitor", "tested at": "10 µM", "endpoint": "remaining activity", "value": "14%"}
{"SMILES": "Cc1ncc([N+](=O)[O-])n1C(=NO)c1ccccc1C(F)(F)F", "observed": "enzyme activity", "action": "inhibitor", "tested at": "10 µM", "endpoint": "inhibition", "value": "7.69%"}
{"SMILES": "Cc1ccc(Nc2nccc(N(C)c3ccc4c(C)n(C)nc4c3)n2)cc1S(N)(=O)=O", "observed": "enzyme activity", "action": "inhibitor", "tested at": "0.3 µM", "endpoint": "inhibition", "value": "9%"}
{"SMILES": "Cc1ccc(NC(=O)c2ccc(C)c(C(F)(F)F)c2)cc1C#Cc1nn(C2CCC(O)CC2)c2ncnc(N)c12 (stereo not shown)", "observed": "cell-free assay", "tested at": "10 µM", "endpoint": "remaining signal", "value": "91%"}
{"SMILES": "CCOc1cc(-c2nncn2C)ccc1Nc1ncc2cc(C)nc(NCC(C)(C)C)c2n1", "observed": "enzyme activity", "action": "inhibitor", "method": "FRET", "tested at": "1 µM", "endpoint": "inhibition", "value": "37%"}
{"SMILES": "CN(c1ncccc1CNc1nc(Nc2ccc3c(c2)CC(=O)N3)ncc1C(F)(F)F)S(C)(=O)=O", "observed": "enzyme activity", "action": "inhibitor", "tested at": "1 µM", "endpoint": "inhibition", "value": "49%"}
{"SMILES": "Nc1ncnc2occ(-c3ccc(NC(=O)Nc4cc(C(F)(F)F)ccc4F)cc3)c12", "observed": "cell-free assay", "action": "inhibitor", "tested at": "20 µM", "endpoint": "remaining signal", "value": "30%"}
{"SMILES": "CC(C)(C)C(=O)c1sc(NC2CCCCC2)nc1N", "observed": "enzyme activity", "action": "inhibitor", "tested at": "10 µM", "endpoint": "remaining activity", "value": "85%"}
{"SMILES": "COc1cc2ncnc(Nc3ccc(Oc4ccccc4)cc3C)c2cc1OC", "observed": "enzyme activity", "action": "inhibitor", "tested at": "1 µM", "endpoint": "inhibition", "value": "8%"}
{"SMILES": "Cn1c(=O)n(-c2ccc(C(C)(C)C#N)cc2)c2c3cc(-c4cnc5ccccc5c4)ccc3ncc21", "observed": "enzyme activity", "action": "inhibitor", "tested at": "10 µM", "endpoint": "remaining activity", "value": "107%"}
{"SMILES": "Cn1cncc1C1=CN(c2ncnc3[nH]cnc23)CCS1", "observed": "enzyme activity", "action": "inhibitor", "method": "radiometric", "tested at": "50 nM", "endpoint": "inhibition", "value": "21.3%"}
{"SMILES": "Cc1cc(NC(=O)c2cccc3cc(-c4cccc5[nH]nc(N)c45)ccc23)ccc1F", "observed": "enzyme activity", "action": "inhibitor", "tested at": "0.1 µM", "endpoint": "activity vs control", "value": "76%"}
{"SMILES": "CC(=O)N1CCC(c2ccc(C(=O)NC3=NCCN3)cc2C(F)(F)F)CC1", "observed": "cell-free assay", "method": "competition with immobilised ligand", "tested at": "1 µM", "endpoint": "remaining binding", "value": "100%"}
{"SMILES": "C[C@@H]1CCN(C(=O)CC#N)C[C@@H]1N(C)c1ncnc2[nH]ccc12", "observed": "cell-free assay", "action": "inhibitor", "tested at": "0.5 µM", "endpoint": "remaining signal", "value": "97.3%"}
{"SMILES": "CNC(=O)Nc1ccc2c(c1)[C@@]1(CC2)OC(=O)N(CC(=O)N(Cc2ccc(F)cc2)[C@@H](C)C(F)(F)F)C1=O", "observed": "cell-free assay", "method": "competition with immobilised ligand", "tested at": "1 µM", "endpoint": "remaining binding", "value": "100%"}
{"SMILES": "N#CCCc1ccc2c(c1)-c1[nH]c3ccc([N+](=O)[O-])cc3c1CC(=O)N2", "observed": "cell-free assay", "tested at": "0.5 µM", "endpoint": "remaining signal", "value": "87.5%"}
{"SMILES": "Cc1c(C(=O)O)cc(-c2ccc(C3CCNCC3)cc2)c2ccc(-c3ccc(C(F)(F)F)cc3)cc12", "observed": "binding", "method": "competition with immobilised ligand", "tested at": "1 µM", "endpoint": "remaining binding", "value": "100%"}
{"SMILES": "O=C(Nc1cnn(-c2csc(C(=O)NC3COC3)c2)c1)Nc1ccccc1Cl", "observed": "enzyme activity", "action": "inhibitor", "tested at": "5 µM", "endpoint": "remaining activity", "value": "114%"}
{"SMILES": "CN([C@@H]1CCc2c(CC(=O)O)c3ccccc3n2C1)S(=O)(=O)c1ccc(F)cc1", "observed": "cell-free assay", "method": "competition with immobilised ligand", "tested at": "1 µM", "endpoint": "remaining binding", "value": "100%"}
{"SMILES": "Cn1cnc(Br)c1C1=CN(c2ncnc3[nH]cnc23)CCS1", "observed": "enzyme activity", "action": "inhibitor", "method": "radiometric", "tested at": "50 nM", "endpoint": "inhibition", "value": "21.4%"}
{"SMILES": "CC(C)(O)c1cncc(-c2nc3ccc(F)cc3n2C2CC2)c1", "observed": "cell-free assay", "method": "competition with immobilised ligand", "tested at": "1 µM", "endpoint": "remaining binding", "value": "100%"}
{"SMILES": "FC(F)(F)Oc1cccc(-c2cnc3ccc(-c4ccncc4)nn23)c1", "observed": "enzyme activity", "action": "inhibitor", "method": "radiometric", "tested at": "1 µM", "endpoint": "activity vs control", "value": "106%"}
{"SMILES": "CC(C)(C)c1nc2c(s1)c1nc(N)ncc1c1ccc(NS(=O)(=O)c3c(F)cccc3F)c(F)c12", "observed": "enzyme activity", "action": "inhibitor", "method": "radiometric", "tested at": "1 µM", "endpoint": "remaining activity", "value": "93%"}
{"SMILES": "O=C(N[C@H]1CCCCC/C=C\\C2C[C@@]2(C(=O)O)NC(=O)[C@@H]2C[C@@H](Oc3ccncc3)CN2C1=O)OC1CCCC1 (stereo partly shown)", "observed": "binding", "method": "competition with immobilised ligand", "tested at": "1 µM", "endpoint": "remaining binding", "value": "96%"}
{"SMILES": "COc1cc2ncnc(Nc3ccc(F)c(Cl)c3)c2cc1OCCCN1CCOCC1", "observed": "cell-free assay", "tested at": "0.5 µM", "endpoint": "remaining signal", "value": "85.4%"}
{"SMILES": "CC(C)CC(=O)N1CCc2nc(-c3ccc(Br)cc3)nc(N(C)Cc3ccccc3)c2C1", "observed": "cell-free assay", "method": "competition with immobilised ligand", "tested at": "0.1 µM", "endpoint": "remaining binding", "value": "87%"}
{"SMILES": "Cc1sc(C(=O)NC2COC2)cc1-n1cc(NC(=O)Nc2c(F)cccc2Cl)cn1", "observed": "enzyme activity", "action": "inhibitor", "tested at": "10 µM", "endpoint": "remaining activity", "value": "93.3%"}
